Measured values from ChEMBL document CHEMBL4396889, “From Inhibition to Degradation: Targeting the Antiapoptotic Protein Myeloid Cell Leukemia 1 (MCL1)” (J Med Chem, 2019).
Calls of active or inactive are those of the source. No cut-off for these calls is given here.

Assays:
[1] = tested on: OPM-2; experiment: Induction of apoptosis in wild type human OPM2 cells assessed as cleaved caspase-3 at 100 nM after 24 hrs in presence of 1% FBS by immunoblot analysis (reference value: 91%); type: functional
[2] = biological target: T1, Induced myeloid leukemia cell differentiation protein Mcl-1 (Homo sapiens, UniProt Q07820); experiment: Induction of MCL1 long isoform degradation in CRBN-/- human OPM2 cells assessed as protein abundance at 300 nM pre-incubated for 72 hrs followed by cycloheximide addition and measured after 60 mins by immunoblot analysis (reference value: 79%); type: cell-based
T1 sequence (Q07820 whole entry, canonical isoform): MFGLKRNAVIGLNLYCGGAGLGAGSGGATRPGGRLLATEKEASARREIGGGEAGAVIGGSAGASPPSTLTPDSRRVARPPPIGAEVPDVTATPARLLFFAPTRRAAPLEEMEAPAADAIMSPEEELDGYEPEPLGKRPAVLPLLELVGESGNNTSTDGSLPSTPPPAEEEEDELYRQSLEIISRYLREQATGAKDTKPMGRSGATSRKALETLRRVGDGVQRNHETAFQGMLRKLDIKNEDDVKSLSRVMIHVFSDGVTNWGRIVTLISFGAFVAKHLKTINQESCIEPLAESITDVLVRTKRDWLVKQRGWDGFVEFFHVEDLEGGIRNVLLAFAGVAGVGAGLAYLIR
In short: (§1)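 Cycloheximide chase: cells were treated for 72 h with DMSO or degrader, with cycloheximide added for the final 30, 60 or 120 min. OPM2 and MM1.S cells were used, and wild-type OPM2 was compared with OPM2 CRBN-/- at 60 and 120 min. MCL1 was detected by immunoblot.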

[3] = biological target: T2, Protein cereblon/Induced myeloid leukemia cell differentiation protein Mcl-1 (Homo sapiens) (UniProt Q07820+Q96SW2); experiment: Protac activity at Cereblon/MCL1 long isoform in wild type human OPM2 cells assessed as MCL1 long isoform level at 300 nM pre-incubated for 72 hrs followed by cycloheximide addition and measured after 120 mins by immunoblot analysis (reference value: 53%); type: cell-based; in short: as §1
T2 sequence (Q07820 whole entry, looked up, canonical isoform): as the sequence (Q07820 whole entry, canonical isoform) above
T2 sequence (Q96SW2 whole entry, looked up, canonical isoform): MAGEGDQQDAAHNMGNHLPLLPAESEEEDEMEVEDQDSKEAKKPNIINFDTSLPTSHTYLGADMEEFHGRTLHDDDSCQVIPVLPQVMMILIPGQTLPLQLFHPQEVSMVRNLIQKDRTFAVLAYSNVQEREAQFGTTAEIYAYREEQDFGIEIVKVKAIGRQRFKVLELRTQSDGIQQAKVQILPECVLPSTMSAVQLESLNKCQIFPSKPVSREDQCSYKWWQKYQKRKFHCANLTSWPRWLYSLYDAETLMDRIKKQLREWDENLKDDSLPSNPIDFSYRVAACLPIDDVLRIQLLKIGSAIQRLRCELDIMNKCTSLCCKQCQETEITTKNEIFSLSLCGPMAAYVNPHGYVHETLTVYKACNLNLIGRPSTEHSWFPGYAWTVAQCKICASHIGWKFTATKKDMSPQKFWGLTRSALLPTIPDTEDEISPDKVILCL

[4] = biological target: T1, Induced myeloid leukemia cell differentiation protein Mcl-1; experiment: Induction of MCL1 short isoform degradation in CRBN-/- human OPM2 cells assessed as protein abundance at 100 nM after 48 hrs by immunoblot analysis relative to control; type: cell-based
In short: (§2)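 OPM2 multiple myeloma cells, wild type or CRBN-knockout, were treated for 48 h with degrader or DMSO vehicle. MCL1 long and short isoforms were detected by immunoblot and levels compared with DMSO controls.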

[5] = biological target: T2, Protein cereblon/Induced myeloid leukemia cell differentiation protein Mcl-1 (Homo sapiens); experiment: Protac activity at Cereblon/MCL1 in human OPM2 cell lysate assessed as induction of MCL1 polyubiquitination incubated for 3 hrs by SDS-PAGE/immunoblot analysis; type: subcellular
In short: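 In vitro ubiquitinylation reactions; the target (MCL1 or BRD4) was then immunoprecipitated and the immunoprecipitate immunoblotted for ubiquitin.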

[6] = biological target: T2, Protein cereblon/Induced myeloid leukemia cell differentiation protein Mcl-1 (Homo sapiens); experiment: Protac activity at Cereblon/MCL1 short isoform in wild type human OPM2 cells assessed as MCL1 short isoform abundance at 500 nM after 48 hrs by immunoblot analysis relative to control; type: cell-based
In short: (§3)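 OPM2 wild-type cells, run alongside the CRBN-/- line, were treated for 48 h with compound or DMSO. The MCL1 long and short isoforms were then measured by immunoblot against the DMSO control.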

[7] = biological target: T2, Protein cereblon/Induced myeloid leukemia cell differentiation protein Mcl-1 (Homo sapiens); experiment: Protac activity at Cereblon/MCL1 long isoform in human OPM2 cells assessed as MCL1 long isoform level at 300 nM pre-incubated for 72 hrs followed by cycloheximide addition and measured after 120 mins by immunoblot analysis (reference value: 58%); type: cell-based; in short: as §1
[8] = biological target: T2, Protein cereblon/Induced myeloid leukemia cell differentiation protein Mcl-1 (Homo sapiens); experiment: Protac activity at Cereblon/MCL1 long isoform in human MM1S cells assessed as MCL1 long isoform level at 300 nM pre-incubated for 72 hrs followed by cycloheximide addition and measured after 30 mins by immunoblot analysis (reference value: 96%); type: cell-based; in short: as §1
[9] = biological target: T2, Protein cereblon/Induced myeloid leukemia cell differentiation protein Mcl-1 (Homo sapiens); experiment: Protac activity at Cereblon/MCL1 long isoform in human OPM2 cells assessed as MCL1 long isoform abundance at 500 nM after 24 hrs by immunoblot analysis relative to control; type: cell-based
[10] = biological target: T2, Protein cereblon/Induced myeloid leukemia cell differentiation protein Mcl-1 (Homo sapiens); experiment: Protac activity at Cereblon/MCL1 long isoform in wild type human OPM2 cells assessed as protein abundance at 50 nM after 48 hrs by immunoblot analysis relative to control; type: cell-based; in short: as §2
[11] = biological target: T2, Protein cereblon/Induced myeloid leukemia cell differentiation protein Mcl-1 (Homo sapiens); experiment: Protac activity at Cereblon/MCL1 short isoform in human OPM2 cells assessed as MCL1 short isoform abundance at 500 nM after 24 hrs by immunoblot analysis relative to control; type: cell-based
[12] = biological target: T1, Induced myeloid leukemia cell differentiation protein Mcl-1; experiment: Induction of MCL1 long isoform degradation in CRBN-/- human OPM2 cells assessed as protein abundance at 50 nM after 48 hrs by immunoblot analysis relative to control; type: cell-based; in short: as §2
[13] = biological target: T2, Protein cereblon/Induced myeloid leukemia cell differentiation protein Mcl-1 (Homo sapiens); experiment: Protac activity at Cereblon/MCL1 long isoform in wild type human OPM2 cells at 250 nM after 48 hrs by immunoblot analysis relative to control; type: cell-based; in short: as §2
[14] = biological target: T2, Protein cereblon/Induced myeloid leukemia cell differentiation protein Mcl-1 (Homo sapiens); experiment: Protac activity at Cereblon/MCL1 short isoform in wild type human OPM2 cells assessed as MCL1 short isoform level at 300 nM pre-incubated for 72 hrs followed by cycloheximide addition and measured after 60 mins by immunoblot analysis (reference value: 64%); type: cell-based
In short: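 OPM2 wild-type and OPM2 CRBN-/- cells were treated for 72 h with compound or DMSO, with cycloheximide present for the final 60 or 120 min. MCL1 was detected by immunoblot.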

[15] = biological target: T2, Protein cereblon/Induced myeloid leukemia cell differentiation protein Mcl-1 (Homo sapiens); experiment: Protac activity at Cereblon/MCL1 long isoform in human MM1S cells assessed as MCL1 long isoform level at 300 nM pre-incubated for 72 hrs followed by cycloheximide addition and measured after 60 mins by immunoblot analysis (reference value: 82%); type: cell-based; in short: as §1
[16] = biological target: T2, Protein cereblon/Induced myeloid leukemia cell differentiation protein Mcl-1 (Homo sapiens); experiment: Protac activity at Cereblon/MCL1 short isoform in wild type human OPM2 cells assessed as MCL1 short isoform abundance at 100 nM after 48 hrs by immunoblot analysis relative to control; type: cell-based; in short: as §3
[17] = biological target: T2, Protein cereblon/Induced myeloid leukemia cell differentiation protein Mcl-1 (Homo sapiens); experiment: Protac activity at Cereblon/MCL1 in human OPM2 cells assessed as protein abundance at 500 nM after 48 hrs by immunoblot analysis relative to control; type: cell-based; in short: as §2
[18] = biological target: T1, Induced myeloid leukemia cell differentiation protein Mcl-1; experiment: Induction of MCL1 short isoform degradation in CRBN-/- human OPM2 cells assessed as protein abundance at 300 nM pre-incubated for 72 hrs followed by cycloheximide addition and measured after 120 mins by immunoblot analysis (reference value: 16%); type: cell-based; in short: as §1
[19] = biological target: T2, Protein cereblon/Induced myeloid leukemia cell differentiation protein Mcl-1 (Homo sapiens); experiment: Protac activity at Cereblon/MCL1 long isoform in human OPM2 cells assessed as MCL1 long isoform abundance at 250 nM after 24 hrs by immunoblot analysis relative to control; type: cell-based
[20] = biological target: T1, Induced myeloid leukemia cell differentiation protein Mcl-1; experiment: Induction of MCL1 short isoform degradation in CRBN-/- human OPM2 cells assessed as protein abundance at 50 nM after 48 hrs by immunoblot analysis relative to control; type: cell-based; in short: as §2
[21] = biological target: T2, Protein cereblon/Induced myeloid leukemia cell differentiation protein Mcl-1 (Homo sapiens); experiment: Protac activity at Cereblon/MCL1 short isoform in human OPM2 cells assessed as MCL1 short isoform level at 300 nM pre-incubated for 72 hrs followed by cycloheximide addition and measured after 60 mins by immunoblot analysis (reference value: 49%); type: cell-based
In short: (§4)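 OPM2 or MM1.S cells were treated for 72 h with compound or DMSO. Cycloheximide was added for the final 30, 60 or 120 min. MCL1 was read by immunoblot and compared with DMSO-treated cells as a normal-turnover reference.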

[22] = biological target: T2, Protein cereblon/Induced myeloid leukemia cell differentiation protein Mcl-1 (Homo sapiens); experiment: Protac activity at Cereblon/MCL1 long isoform in wild type human OPM2 cells at 100 nM after 48 hrs by immunoblot analysis relative to control; type: cell-based; in short: as §2
[23] = biological target: T2, Protein cereblon/Induced myeloid leukemia cell differentiation protein Mcl-1 (Homo sapiens); experiment: Protac activity at Cereblon/MCL1 long isoform in human OPM2 cells assessed as MCL1 long isoform abundance at 50 nM after 24 hrs by immunoblot analysis relative to control; type: cell-based
[24] = biological target: T1, Induced myeloid leukemia cell differentiation protein Mcl-1; experiment: Induction of MCL1 long isoform degradation in CRBN-/- human OPM2 cells assessed as protein abundance at 100 nM after 48 hrs by immunoblot analysis relative to control; type: cell-based; in short: as §2
[25] = biological target: T2, Protein cereblon/Induced myeloid leukemia cell differentiation protein Mcl-1 (Homo sapiens); experiment: Protac activity at Cereblon/MCL1 in human OPM2 cells assessed as protein abundance at 25 nM after 48 hrs by immunoblot analysis relative to control; type: cell-based; in short: as §2
[26] = biological target: T2, Protein cereblon/Induced myeloid leukemia cell differentiation protein Mcl-1 (Homo sapiens); experiment: Protac activity at Cereblon/MCL1 short isoform in human OPM2 cells assessed as MCL1 short isoform level at 300 nM pre-incubated for 72 hrs followed by cycloheximide addition and measured after 30 mins by immunoblot analysis (reference value: 100%); type: cell-based; in short: as §4
[27] = Half-life in human liver microsome pre-incubated for 10 mins followed by addition of NADPH regenerating system after 5 to 60 mins by LC/MS/MS analysis; type: ADME; settings: liver microsomes

Work on Cc1nn(C)c(COc2ccc(N3CCN(S(=O)(=O)N(C)C)CC3)cc2)c1-c1cccc2c(CCCOc3cccc4ccccc34)c(C(=O)O)n(CCN3CCN(C(=O)COc4cccc5c4C(=O)N(C4CCC(=O)NC4=O)C5=O)CC3)c12 (configuration not stated) yielded an Activity [1] of 143%, an Activity [2] of 78% and an Activity [3] of 16%. The Activity [4] was 100%, the Activity [5] was “Active” and the Activity [6] was 20%. The Activity [7] was 24%, the Activity [8] was 90% and the Activity [9] was 55%. The Activity [10] was 100%, the Activity [11] was 22% and the Activity [12] was 100%. It also gave an Activity [13] of 70%, an Activity [14] of 14% and an Activity [15] of 58%. For the same molecule, the Activity [16] was 53%, the Activity [17] was 58% and the Activity [18] was 25%. It also gave an Activity [19] of 73%, an Activity [20] of 100% and an Activity [21] of 8%. It also gave an Activity [22] of 69%, an Activity [23] of 97% and an Activity [24] of 90%. For the same molecule, the Activity [25] was 89%, the Activity [26] was 34% and the half-life [27] was 20.6 min.
